B1: Osa-1-4 twister ribozyme (parent)
chain: CCGCCUAACACUGCCAAUGCCGGUCCCAAGCCCGGAUAAAAGUGGAGGGGGCGG

Variants of: B1
Assay: self-cleavage, relative activity (ratio to wild type); higher = more cleavage; co-transcriptional
Method in brief: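 For each read, cleavage status was taken from whether upstream sequence was present. The reads came from an Oryza sativa twister ribozyme of 54 nucleotides, whose DNA template was synthesised with 97 % wild-type base and 1 % of each other base at the 48 positions downstream of the cleavage site. The template was transcribed in vitro at 37 °C for 2 h with co-transcriptional self-cleavage, and the RNA was reverse-transcribed using a template-switching oligonucleotide, PCR-amplified and deep-sequenced. Relative activity is the fraction cleaved normalised to wild type.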

Compared with CCGCCUAACACUGCGAAUGCCGGUUCCAAGCCCGGAUAAAAGUGGAGGGGGCGG [C15G C25U], CCGCCUAACACUGCGAAUGCCGGUGCCAAGCCCGGAUAAAAGUGGAGGGGGCGG [C15G C25G] is lower in self-cleavage: 0.12 for the first, 0.07 for the second.

Compared with CCGCCUAACACUGCGAAUGCCGGUACCAAGCCCGGAUAAAAGUGGAGGGGGCGG [C15G C25A], CCGCCUAACACUGCGAAUGCCGGUCCCAAGCCCGGAUAAAAGUGGAGGGGGGGG [C15G C52G] is higher in self-cleavage: 0.05 for the first, 0.31 for the second.

Compared with CCGCCUAACACUGCGAAUGCCGGUCCCAAGCCCGGAUAAAAGUGGAGGGGGUGG [C15G C52U], CCGCCUAACACUGCGAAUGCCGGUCCCAAGCCCGGAUAAAAGUGGAGGGGGAGG [C15G C52A] is lower in self-cleavage: 0.48 for the first, 0.21 for the second.

Compared with CCGCCUAAGACUGCGAAUGCCGGUCCCAAGCCCGGAUAAAAGUGGAGGGGGCGG [C15G C9G], CCGCCUAAUACUGCGAAUGCCGGUCCCAAGCCCGGAUAAAAGUGGAGGGGGCGG [C15G C9U] is lower in self-cleavage: 0.66 for the first, 0.11 for the second.

First: CCGCCUAAAACUGCGAAUGCCGGUCCCAAGCCCGGAUAAAAGUGGAGGGGGCGG [C15G C9A]
Second: CCGCCUAACACUGCGAAUUCCGGUCCCAAGCCCGGAUAAAAGUGGAGGGGGCGG [C15G G19U]
The self-cleavage of the first is lower: 0.06 for the first, 0.7 for the second.

First: CCGCCUAACACUGCGAAUACCGGUCCCAAGCCCGGAUAAAAGUGGAGGGGGCGG [C15G G19A]
Second: CCGCCUAACACUGCGAAUCCCGGUCCCAAGCCCGGAUAAAAGUGGAGGGGGCGG [C15G G19C]
The self-cleavage of the first is higher: 0.95 for the first, 0.74 for the second.

Going from CCGCCUAACACUGCGAAUGCCGUUCCCAAGCCCGGAUAAAAGUGGAGGGGGCGG [C15G G23U] to CCGCCUAACACUGCGAAUGCCGCUCCCAAGCCCGGAUAAAAGUGGAGGGGGCGG [C15G G23C], the self-cleavage rises from 0.04 to 0.07.

Going from CCGCCUAACACUGCGAAUGCCGAUCCCAAGCCCGGAUAAAAGUGGAGGGGGCGG [C15G G23A] to CCGCCUAACACUGCGAAUGCCAGUCCCAAGCCCGGAUAAAAGUGGAGGGGGCGG [C15G G22A], the self-cleavage rises from 0.14 to 0.16.

First: CCGCCUAACACUGCGAAUGCCUGUCCCAAGCCCGGAUAAAAGUGGAGGGGGCGG [C15G G22U]
Second: CCGCCUAACACUGCGAAUGCCCGUCCCAAGCCCGGAUAAAAGUGGAGGGGGCGG [C15G G22C]
The self-cleavage of the first is higher: 0.09 for the first, 0.06 for the second.

Going from CCGCCUAACACUCCGAAUGCCGGUCCCAAGCCCGGAUAAAAGUGGAGGGGGCGG [C15G G13C] to CCGCCUAACACUACGAAUGCCGGUCCCAAGCCCGGAUAAAAGUGGAGGGGGCGG [C15G G13A], the self-cleavage rises from 0.02 to 0.05.

Compared with CCGCCUAACACUUCGAAUGCCGGUCCCAAGCCCGGAUAAAAGUGGAGGGGGCGG [C15G G13U], CCGCCUAACACUGCGAAUGCCGGUCCCAAACCCGGAUAAAAGUGGAGGGGGCGG [C15G G30A] is higher in self-cleavage: 0.02 for the first, 0.03 for the second.

First: CCGCCUAACACUGCGAAUGCCGGUCCCAACCCCGGAUAAAAGUGGAGGGGGCGG [C15G G30C]
Second: CCGCCUAACACUGCGAAUGCAGGUCCCAAGCCCGGAUAAAAGUGGAGGGGGCGG [C15G C21A]
The self-cleavage of the first is lower: 0.03 for the first, 0.11 for the second.

Compared with CCGCCUAACACUGCGAAUGCUGGUCCCAAGCCCGGAUAAAAGUGGAGGGGGCGG [C15G C21U], CCGCCUAACACUGCGAAUGCGGGUCCCAAGCCCGGAUAAAAGUGGAGGGGGCGG [C15G C21G] is lower in self-cleavage: 0.42 for the first, 0.05 for the second.

Going from CCGCCUAACACUGCAAAUGCCGGUCCCAAGCCCGGAUAAAAGGGGAGGGGGCGG [C15A U43G] to CCGCCUAACACUGCAAAUGCCGGUCCCAAGCCCGGAUAAAAGAGGAGGGGGCGG [C15A U43A], the self-cleavage rises from 0.11 to 0.14.

Going from CCGCCUAACACUGCAAAUGCCGGUCCCAAGCCCGGAUAAAAGCGGAGGGGGCGG [C15A U43C] to CCGCCUAACACUGCGAAUGCCGGUCCCAAGUCCGGAUAAAAGUGGAGGGGGCGG [C15G C31U], the self-cleavage falls from 0.1 to 0.09.

Going from CCGCCUAACACUGCGAAUGCCGGUCCCAAGGCCGGAUAAAAGUGGAGGGGGCGG [C15G C31G] to CCGCCUAACACUGCGAAUGCCGGUCCCAAGACCGGAUAAAAGUGGAGGGGGCGG [C15G C31A], the self-cleavage falls from 0.12 to 0.03.

Going from CCGCCUAACACUGCGAAUGCCGGUCCCAAGCCGGGAUAAAAGUGGAGGGGGCGG [C15G C33G] to CCGCCUAACACUGCGAAUGCCGGUCCCAAGCCAGGAUAAAAGUGGAGGGGGCGG [C15G C33A], the self-cleavage falls from 0.06 to 0.05.

Compared with CCGCCUAACACUGCGAAUGCCGGUCCCAAGCCUGGAUAAAAGUGGAGGGGGCGG [C15G C33U], CCGCCUAACACUGCGAAUGCCGGUCCAAAGCCCGGAUAAAAGUGGAGGGGGCGG [C15G C27A] is lower in self-cleavage: 0.11 for the first, 0.08 for the second.

Compared with CCGCCUAACACUGCGAAUGCCGGUCCUAAGCCCGGAUAAAAGUGGAGGGGGCGG [C15G C27U], CCGCCUAACACUGCGAAUGCCGGUCCGAAGCCCGGAUAAAAGUGGAGGGGGCGG [C15G C27G] is higher in self-cleavage: 0.08 for the first, 0.1 for the second.

First: CCGCCUAACACUGCAAAUGCCGGUCCCAAGCCCGGAGAAAAGUGGAGGGGGCGG [C15A U37G]
Second: CCGCCUAACACUGCGAAUGCCGGUCCCAAGCCCGGAUAAAAGUGGAGGGGGCGG [C15G]
The self-cleavage of the first is higher: 0.78 for the first, 0.54 for the second.

Going from CCGCCUAACACUGCGAAUGCCGGUCCCAAGCACGGAUAAAAGUGGAGGGGGCGG [C15G C32A] to CCGCCUAACACUGCGAAUGCCGGUCCCAAGCGCGGAUAAAAGUGGAGGGGGCGG [C15G C32G], the self-cleavage rises from 0.05 to 0.12.

Compared with CCGCCUAACACUGCGAAUGCCGGUCCCAAGCUCGGAUAAAAGUGGAGGGGGCGG [C15G C32U], CCGCCUAACACUGCGAAUGUCGGUCCCAAGCCCGGAUAAAAGUGGAGGGGGCGG [C15G C20U] is higher in self-cleavage: 0.07 for the first, 0.69 for the second.

Going from CCGCCUAACACUGCGAAUGGCGGUCCCAAGCCCGGAUAAAAGUGGAGGGGGCGG [C15G C20G] to CCGCCUAACACUGCGAAUGACGGUCCCAAGCCCGGAUAAAAGUGGAGGGGGCGG [C15G C20A], the self-cleavage rises from 0.08 to 0.54.

CCGCCUAACACUGCGAAUGCCGGUCGCAAGCCCGGAUAAAAGUGGAGGGGGCGG [C15G C26G] and CCGCCUAACACUGCGAAUGCCGGUCUCAAGCCCGGAUAAAAGUGGAGGGGGCGG [C15G C26U] are the same in self-cleavage: 0.11 for the first, 0.11 for the second.

Work on CCGCCUAACACUGCGAAUGCCGGUCACAAGCCCGGAUAAAAGUGGAGGGGGCGG [C15G C26A] yielded a self-cleavage of 0.04.

— the RNAGym collection of RNA variant scans (doi:10.1002/anie.201605470)
